# Assay outcomes (PubChem BioAssay)
# Hits are enriched below; roughly 2.5% of the tested compounds scored in any of these assays.
# NPY-Y2 antag: NPY-Y2 receptor antagonists, primary screen, cell-based; Neuropeptide Y receptor type 2 (Homo sapiens), P49146; NPY-Y2 expressing cells, antagonist mode; inhibition, % at 2.7 µM; 140,000 tested, 0.99% active; in the data active = inhibition above about 17%;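 also: 0% = vehicle with agonist challenge and 100% = reference antagonist with challenge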
# Target sequence (P49146 whole entry, looked up): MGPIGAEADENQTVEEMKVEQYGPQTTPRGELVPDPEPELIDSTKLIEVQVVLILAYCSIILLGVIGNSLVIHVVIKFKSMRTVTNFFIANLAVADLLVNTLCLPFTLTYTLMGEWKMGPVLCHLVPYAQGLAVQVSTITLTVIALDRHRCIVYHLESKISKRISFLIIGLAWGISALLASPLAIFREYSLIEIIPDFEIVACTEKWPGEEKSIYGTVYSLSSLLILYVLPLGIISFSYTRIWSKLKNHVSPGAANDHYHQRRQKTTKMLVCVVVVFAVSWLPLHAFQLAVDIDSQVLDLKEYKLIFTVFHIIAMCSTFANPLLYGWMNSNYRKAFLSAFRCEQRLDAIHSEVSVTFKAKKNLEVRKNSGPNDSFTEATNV
# Ins promoter up: insulin promoter activators in MIN6 cells, imaging, high-content screening, mouse beta cells. z-score at 5 µM. MIN6 insulin promoter-GFP reporter; stronger effect = higher value. AID 1625, 2009. 190,000 tested, 0.3% active;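 active = z-score above 3 at 5 µM with at least 500 cells counted in the well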
# Insulin prom inh: inhibitors of insulin promoter-driven GFP, primary screen, imaging, TRM-6 cells, eGFP reporter, cell count | reporter expression induced with tamoxifen | inhibition, % at 2 µM | 130,000 tested, 0.9% active | AID 1273, 2008;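 active = inhibition above the mean plus 3 SD, with well images judged a real hit on visual review, cut at about 60% in these data, passing the limit was not always enough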
# NPY-Y1 PAM-ag: NPY-Y1 receptor potentiators or agonists, primary screen, cell-based | Neuropeptide Y receptor type 1 (Homo sapiens), P25929 | activation, % at 3.6 µM | NPY-Y1 expressing cells, potentiator/agonist activation | 220,000 tested, 0.37% active; in the data active = activation above about 33%, passing the limit was not always enough;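 also: cells stimulated with NPY at EC10 then isoproterenol at EC100; 0% = low agonist plus stimulus and 100% = saturating agonist plus stimulus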
# NPY Y1 blocker: NPY-Y1 receptor antagonists, primary screen, cell-based; AID 1040, 2008; HEK293-CNG Y1 cells, membrane potential fluorescence; NPY at EC95, then isoproterenol; 200,000 tested, 1% active; inhibition, % at 3.6 µM;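 active = inhibition above the campaign mean inhibition of all tested compounds plus 3 SD, cut at about 20% in these data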;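 also: 0% = DMSO wells given NPY plus isoproterenol and 100% = isoproterenol alone without NPY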
#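 Test system – HEK293 Y1/CNG channel cell line · Also added – NPY agonist 25 nM, then isoproterenol 1 µM plus Ro 20-1724 25 µM · Compound dosing – one concentration, 3.6 µM, in 0.4% DMSO · Schedule – compound incubation 1 h at room temperature, readout 45 min post-stimulation · Technique – fluorescence, membrane potential probe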
# NPY-Y2 PAM-ag: NPY-Y2 potentiators or agonists, primary screen, cell-based; Neuropeptide Y receptor type 2 (Homo sapiens), P49146; cells expressing NPY-Y2, potentiator/agonist read-out; activation, % at 3.6 µM; 220,000 tested, 0.45% active; in the data active = activation above about 27%;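 also: cells stimulated with NPY near EC25 plus isoproterenol at EC100; 0% = vehicle plus submaximal agonist and 100% = vehicle plus saturating agonist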
# Numbers without * were called inactive; . = not tested or not shown.
SMILES,NPY-Y2 antag,Ins promoter up,Insulin prom inh,NPY-Y1 PAM-ag,NPY Y1 blocker,NPY-Y2 PAM-ag
Cc1cc(Cl)n2c(nc3cc(F)c(F)cc32)c1C#N,.,0.88,-117.7,-25.7,21.5*,-1.8
O=C(c1cccs1)c1no[n+]([O-])c1C(=O)c1cccs1,5.6,3.78*,24.1,-9.9,3.8,-6.9
Cc1csc(SCC(=O)c2c(N)n(C)c(=O)n(C)c2=O)n1,2.8,.,8.6,5.9,6.5,0.2
Cn1c(SCC(=O)O)nnc1C1CCCCC1,1.2,0.01,83.3*,-8.4,-4.1,-2.8
COc1ccc(OCC(=O)Nc2ccc(S(=O)(=O)Nc3cc(C)nc(C)n3)cc2)cc1,-0.3,3.12*,.,14.8,-3.1,-3.9
O=C(c1ccc(=O)n(Cc2ccc(Cl)c(Cl)c2)c1)N1CCOCC1,1.9,.,-32.1,16.8,5.5,-10.2
Cc1c(Cc2c(Cl)cccc2Cl)c(=O)ccn1C(C)c1ccccc1 (configuration not stated),21.9*,0.02,-23.3,-4.8,20.1,2.4
CCOc1ccc2nc(NC(=O)CCC(=O)c3cccs3)sc2c1,4.6,0.13,-6.9,-12.2,3.9,-23.1
CCOC(=O)c1sc2nc(-c3cccnc3)ccc2c1N,.,-0.21,71.4*,-1.1,3.4,-2.9
Cc1cc2c(cc1C)CSC(c1ccc3ccccc3c1O)SC2,2.5,0.2,63.0*,15.3,-3.6,5.3
C=CCNc1nnc(Sc2ncccc2[N+](=O)[O-])s1,.,-0.86,92.9*,-4.6,0.0,1.4
O=C1c2ccccc2C(=O)N1CC(O)CNc1ccc(Br)cc1 (configuration not stated),1.7,0.28,72.4*,-17.0,-3.3,27.5
COc1ccc(S(=O)(=O)N(CC(=O)NCc2cccnc2)c2ccc(F)cc2)cc1OC,4.5,0.62,-78.6,-15.3,4.1,-2.8
Cc1nc2ccccn2c(=O)c1CCN1CCC(C(=O)c2ccc(F)cc2)CC1,1.6,.,4.3,-35.0,3.9,-3.4
CCOC(=O)C1CCCN(C(=O)c2cnn3c(C(F)F)cc(-c4ccc(C)cc4)nc23)C1 (configuration not stated),26.2*,0.12,.,-32.6,29.7*,-0.6
CN(C)C(=O)C1C2NC(=S)N(c3ccccc3)C1(C)Oc1ccccc12 (configuration not stated),.,0.74,13.3,1.7,-0.6,1.4
CCOC(=O)c1cnc2ccc(OC)cc2c1NCc1ccccc1,19.3*,-0.92,-14.3,-74.5,26.6*,-51.3
O=C(/C=C/c1ccc2c(c1)OCO2)Nc1ccc(Cl)cn1,.,-0.86,72.7*,-3.6,5.0,-13.0
Cc1cc(/C=C2/C(=O)N(C)C(=S)N2C)c(C)n1C1CC1,1.1,0.6,-237.9,10.6,-1.4,2.2
Nc1nnc(SCC(=O)N2CCN(Cc3ccccc3)CC2)s1,0.2,-0.46,0.0,0.7,0.1,-0.3
Cc1cc(/C=C2\SC(=S)NC2=O)c(C)n1C1CC1,-1.4,3.04*,-11.1,7.2,-3.5,7.6
O=C(CN1CCN(c2ccccc2)CC1)Nc1ccccc1C(F)(F)F,5.9,0.59,87.9*,-5.6,1.6,-2.2
CC(=O)OC(C(=O)NCc1ccco1)c1ccncc1 (configuration not stated),0.8,.,15.2,23.1,6.8,15.3
CCN(CC)S(=O)(=O)c1ccc(NC(=O)c2cc(C(=O)OC)cc([N+](=O)[O-])c2)cc1,0.4,1.02,70.6*,-4.2,-2.8,-1.6
O=C(CSc1ccc(-c2ccncc2)nn1)c1ccccc1,.,0.15,-26.7,5.5,-2.9,-16.7
SMILES,NPY-Y2 antag,Ins promoter up,Insulin prom inh,NPY-Y1 PAM-ag,NPY Y1 blocker,NPY-Y2 PAM-ag
COc1cc(OC)c(OC)cc1CN1CCCC(C(=O)c2sccc2C)C1 (configuration not stated),.,-0.19,.,11.7,.,-32.0
CCOCCCNC(=O)CCCC1=NS(=O)(=O)c2ccccc2N1,1.1,0.3,-61.1,2.6,2.7,-1.6
CC(COC(=O)c1ccccc1)(COC(=O)c1ccccc1)/[N+]([O-])=C/c1ccccc1,18.3*,.,35.5,-14.3,21.3*,-10.2
CCCNC(=O)c1ccccc1NC(=O)c1ccc(CSc2ccccc2)cc1,3.1,-0.84,10.0,-32.7,4.5,-37.1
Cc1ccc(CNC(=O)c2cc(C)nn2-c2ccccc2)cc1,.,-0.31,.,6.1,.,-5.4
COC(=O)/C(=C/c1cn(C)c2ccccc12)[N+](=O)[O-],1.0,0.99,-230.0,19.7,-6.5,2.4
Oc1cccc(/C=N/Nc2cccc3cccnc23)c1,.,1.15,57.1,24.6,-5.0,2.5
Cc1cc(C(=O)NCCc2ccc(S(N)(=O)=O)cc2)no1,.,.,.,-7.6,0.5,15.6
CCCCCCCCCOC(=O)C[n+]1csc(CCO)c1C,4.8,-0.48,16.7,-39.9,6.1,-9.8
CCOc1ccccc1N/C=C(\C#N)c1nc2ccccc2n1C,-0.1,0.93,72.4*,-0.9,0.4,-2.6
Cc1cc(C2C(C#N)=C(N)Oc3n[nH]c(C)c32)c(C)s1 (configuration not stated),-2.4,3.37*,-28.6,17.5,-6.0,7.2
CCCCCCOc1ccc(/C(N)=N/O)cc1,3.3,.,.,83.7*,-10.7,99.3*
Nc1ccc(N=Nc2ccccc2)c2ccccc12,.,-0.5,.,49.6*,.,56.4*
O=C(c1ccccc1)c1ccccc1C(=O)N1CCOCC1,0.7,-0.84,90.0*,-6.2,-1.4,7.2
N#C/C(=C\C1CC2C=CC1C2)c1nc2ccccc2[nH]1 (configuration not stated),4.2,0.58,78.6*,-7.7,6.1,-11.3
Cn1c(=N)n(CC(O)c2cccc3ccccc23)c2ccccc21 (configuration not stated),24.4*,-1.26,-63.6,-69.5,33.8*,-7.0
CCC(=O)N(Cc1c(C)nn(-c2ccccc2)c1Cl)c1ccc(Cl)cc1,18.9*,-0.22,.,-13.7,28.6*,-11.1
O=c1[nH]c(CN2CCN(c3ccccc3O)CC2)nc2ccccc12,2.3,-0.12,-61.3,6.5,4.2,-14.2
Cc1ccccc1CC1(CO)CCCN(C(=O)c2ccc(F)cc2)C1 (configuration not stated),.,0.42,.,-3.1,-2.4,1.8
CCOC(=O)CSc1nnc(COc2cccc(C)c2)o1,.,-0.45,-2.4,10.0,4.8,-3.4
Cc1nnc(NC(=O)CSc2nnc(NC(=O)C(C)(C)C)s2)s1,.,0.53,10.5,0.2,0.3,8.8
Cc1ccc(C(=O)c2cc([N+](=O)[O-])ccc2N2CC(C)OC(C)C2)cc1 (configuration not stated),4.0,-0.05,.,-9.7,0.5,6.0
O=C(c1ccc(Cl)nc1)N1CCN(C/C=C/c2ccccc2)CC1,.,0.06,.,24.8,12.2,1.7
